{"source": "paper PMC9097201", "about": "(ACS Omega, 2022)", "key": {"[1]": {"test_system": "human embryonic lungs (L132) cell lines", "assay": "Cell viability", "type": "cell-based", "conditions": "L132 cells, 100 μM peptide, 4 h, absorbance 570 nm, triplicate"}, "[2]": {"test_system": "trypsin, chymotrypsin, and proteinase K", "assay": "Proteolytic stability assay", "type": "in vitro ADME", "conditions": "reaction mixture post-incubation with enzyme cocktail, ESI-MS positive mode", "procedure,_shortened": "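Test compound (10 mM) was incubated with a 1:1:1 trypsin/chymotrypsin/proteinase K mixture (0.3 mg/mL) at 37 °C for 0–6 h. Enzymes were inactivated with an equal volume of acetonitrile containing 1% TFA for 15 min at 4 °C. The post-incubation reaction mixture was analysed by ESI-MS for intact peptide.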"}}, "note": "Where a SMILES comes first, the peptide text is derived from it. [ ]: non-standard residue; d: D form. Nle = CCCC[C@H](N)C(=O)O; Dab = NCC[C@H](N)C(=O)O", "data": [{"smiles": "CCCC[C@H](NC(=O)[C@H](CCN)NC(=O)[C@H](CCN)NC(=O)[C@H](CCCC)NC(=O)[C@H](Cc1c[nH]c2ccccc12)NC(=O)[C@H](CCN)NC(=O)[C@@H](N)CCCC)C(N)=O", "note": "[P36, Nle-Dab-Trp-Nle-Dab-Dab-Nle-CONH2] (H-[Nle][Dab]W[Nle][Dab][Dab][Nle]-NH2)", "values": [{"measurement": "cell viability (MTT)", "setting": "[1]", "value": "~90", "unit": "%"}, {"measurement": "chemical integrity after protease incubation (ESI-MS)", "setting": "[2]", "value": "contained only intact P36"}]}]}
